Experiments:
[1] = system: HEK293; experiment: Antiproliferative activity against human HEK293 cells after 2 days by MTT assay; type: cell-based; conditions: HEK293, 48 h
Outline: (§1)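 Cells (5×10^3 per well) in DMEM with 10% FBS, glucose, glutamine and antibiotics were exposed to serial dilutions (stocks in DMSO) for 2 days at 37 °C, 5% CO2. MTT was added for 3 h, formazan was dissolved in DMSO and absorbance read at 490 nm. Viability was taken as % of untreated cells. IC50 was read graphically from three independent experiments.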

[2] = system: MCF7; experiment: Antiproliferative activity against human MCF7 cells after 2 days by MTT assay; type: functional, cell-based; conditions: MCF7, 48 h; outline: as §1
[3] = system: HT-29; experiment: Antiproliferative activity against human HT-29 cells after 2 days by MTT assay; type: functional, cell-based; conditions: HT-29, 48 h; outline: as §1
[4] = system: HeLa; experiment: Antiproliferative activity against human HeLa cells after 2 days by MTT assay; type: functional, cell-based; conditions: 48 h; outline: as §1

Row | SMILES | IC50 [2] | IC50 [3] | IC50 [4] | IC50 [1]
1 | COc1cc2c(c(OC)c1OC)-c1ccc(OC)c(=O)cc1[C@@H](NC(=O)Nc1c(Cl)cccc1Cl)CC2 | 13 nM | 40 nM | 22 nM | 42 nM
2 | COc1cc2c(c(OC)c1OC)-c1ccc(OC)c(=O)cc1[C@@H](NC(=O)Nc1ccccc1C#N)CC2 | 11 nM | 11 nM | 10 nM | 11 nM
3 | COc1cc2c(c(OC)c1OC)-c1ccc(OC)c(=O)cc1[C@@H](NC(=O)NC1CCCCC1)CC2 | 89 nM | 37 nM | 87 nM | 98 nM
4 | COc1cc2c(c(OC)c1OC)-c1ccc(OC)c(=O)cc1[C@@H](NC(=O)Nc1cccc3ccccc13)CC2 | 17 nM | 11.1 nM | 16 nM | 9 nM
5 | COc1cc2c(c(OC)c1OC)-c1ccc(OC)c(=O)cc1[C@@H](NC(=O)Nc1ccccc1)CC2 | 12 nM | 11 nM | 12 nM | 10 nM
6 | COc1cc2c(c(OC)c1OC)-c1ccc(OC)c(=O)cc1[C@@H](NC(=O)Nc1c(Cl)cc(F)cc1Cl)CC2 | 14 nM | 30 nM | 20 nM | 92 nM

The next lines start with results.

Row | IC50 [2] | IC50 [3] | IC50 [4] | SMILES | IC50 [1]
7 | 240 nM | 130 nM | 242 nM | COc1cc2c(c(OC)c1OC)-c1ccc(OC)c(=O)cc1[C@@H](NC(=O)Nc1c(C)cccc1C)CC2 | 218 nM
8 | 24 nM | 31 nM | 42 nM | COc1cc2c(c(OC)c1OC)-c1ccc(OC)c(=O)cc1[C@@H](NC(=O)Nc1ccc(Cl)cc1Cl)CC2 | 32 nM
9 | 10 nM | 8 nM | 7 nM | COc1cc2c(c(OC)c1OC)-c1ccc(OC)c(=O)cc1[C@@H](NC(=O)Nc1ccc3ccccc3c1)CC2 | 7 nM
10 | 6 nM | 4.7 nM | 6 nM | COc1cc2c(c(OC)c1OC)-c1ccc(OC)c(=O)cc1[C@@H](NC(=O)Nc1ccccc1F)CC2 | 5 nM
11 | 20 nM | 10 nM | 16 nM | COc1cc2c(c(OC)c1OC)-c1ccc(OC)c(=O)cc1[C@@H](NC(=O)Nc1cc(F)cc(F)c1)CC2 | 10 nM
12 | 4.4 nM | 3.8 nM | 3 nM | COc1cc2c(c(OC)c1OC)-c1ccc(OC)c(=O)cc1[C@@H](NC(=O)Nc1ccccc1OC(F)(F)F)CC2 | 5 nM
13 | 200 nM | 190 nM | 220 nM | COc1cc2c(c(OC)c1OC)-c1ccc(OC)c(=O)cc1[C@@H](NC(=O)Nc1ccc(C(F)(F)F)cc1Cl)CC2 | 220 nM

Source: ChEMBL document CHEMBL4229380, “Arylureas derived from colchicine: Enhancement of colchicine oncogene downregulation activity” (Eur J Med Chem, 2018)
